Results reported in ChEMBL document CHEMBL3044850, “Synthesis and biological activities of novel pyrazole oxime derivatives containing a 2-chloro-5-thiazolyl moiety” (2008).
≈ marks a conversion by molar mass, not a printed value. Calls of active or inactive are those of the source. The rule behind the calls is not given here.

Assays:
Format in all cases: functional
[1] = tested on: Mycosphaerella arachidis; experiment: Fungicidal activity against Mycosphaerella arachidis assessed as growth inhibition at 50 ug/ml at 23 degC after 3 days; conditions: for inhibition of growth at 50 µg/mL: 72 h, read-out: GI
Method in brief: (§1)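 Test solutions were made at 500 µg/mL and mixed 1:9 with agar medium to give 50 µg/mL plates. A 4 mm plug from the edge of actively growing mycelium was placed at the plate centre and incubated at 23 °C. Colony diameter was measured after 3 days against a sterile water plus medium blank, in triplicate. Inhibition = [(C − T)/C] × 100%.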

[2] = tested on: Alternaria solani; experiment: Fungicidal activity against Alternaria solani assessed as growth inhibition at 50 ug/ml at 23 degC after 3 days; conditions: for inhibition of growth at 50 µg/mL: 72 h, read-out: GI; method in brief: as §1
[3] = tested on: Fusarium graminearum; experiment: Fungicidal activity against Fusarium graminearum assessed as growth inhibition at 50 ug/ml at 23 degC after 3 days; conditions: for inhibition of growth at 50 µg/mL: 72 h, read-out: GI
Method in brief: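 Mycelial growth test in agar plates with 50 µg/mL final compound (from 500 µg/mL solution diluted into medium). A 4 mm plug from active mycelium fringe is placed centrally and incubated at 23 °C. Diameter is read after 3 days against a sterile water plus medium blank, in triplicate. Inhibition I = [(C − T)/C] × 100%.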

[4] = tested on: Cladosporium cucumerinum; experiment: Fungicidal activity against Cladosporium cucumerinum assessed as growth inhibition at 50 ug/ml at 23 degC after 3 days; conditions: 72 h, read-out: GI; method in brief: as §1
[5] = tested on: Botryosphaeria berengeriana; experiment: Fungicidal activity against Botryosphaeria berengeriana assessed as growth inhibition at 50 ug/ml at 23 degC after 3 days; conditions: for inhibition of growth at 50 µg/mL: 72 h, read-out: GI; method in brief: as §1
[6] = tested on: Aphis medicaginis; experiment: Insecticidal activity against Aphis medicaginis in soybean tender shoots assessed as mortality at 0.5 mg/ml treated for 5 secs measured after 48 hr
Method in brief: (§2)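 Insects held at 26 °C, 60% relative humidity, 14 h photoperiod. Acetone stock at 0.5 mg/mL is diluted with water containing TW-20. Soybean tender shoots bearing 60 insects are dipped for 5 s, drained, then kept under the same conditions. Mortality is scored after 48 h relative to untreated controls, in triplicate.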

[7] = tested on: Tetranychus cinnabarinus; experiment: Insecticidal activity against Tetranychus cinnabarinus (carmine spider mite) in soybean tender shoots assessed as mortality at 0.2 mg/ml treated for 5 secs measured after 48 hr; method in brief: as §2
[8] = tested on: Aphis medicaginis; experiment: Insecticidal activity against Aphis medicaginis in soybean tender shoots assessed as mortality at 0.2 mg/ml treated for 5 secs measured after 48 hr; method in brief: as §2
[9] = tested on: Cucumis sativus; experiment: Growth regulation of Cucumis sativus (cucumber) seeds assessed as rhizogenesis at 10 ug/ml at 24 degC after 3 days by cucumber cotyledon test
Method in brief: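 Cucumber seeds (JINKE No. 4) were germinated in the dark at 24 °C for 3 days, and cotyledons of uniform size were selected. Sample in DMF (10 µg/mL) was sprayed onto filter paper and dried, then the paper was wetted with distilled water. Ten cotyledons were incubated in the dark at 24 °C for 3 days. Rhizogenesis was counted per 10 hypocotyls, in triplicate, with a distilled-water control and Student's t test.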

[10] = tested on: Aphis medicaginis; experiment: Insecticidal activity against Aphis medicaginis in soybean tender shoots assessed as mortality treated for 5 secs measured after 48 hr

SMILES	inhibition of growth at 50 µg/mL [1] [%]	inhibition of growth at 50 µg/mL [2] [%]	growth inhibition (GI) [3]	inhibition of growth at 50 µg/mL [4] [%]	inhibition of growth at 50 µg/mL [5] [%]	mortality at 500 µg/mL [6] [%]	mortality at 200 µg/mL [7] [%]	mortality at 200 µg/mL [8] [%]	Activity [9] [%]	inhibition of growth at 50 µg/mL [3] [%]	growth inhibition (GI) [2]	mortality [7]	LC50 [10] [µg/mL]	growth inhibition (GI) [1]	growth inhibition (GI) [5]
Cc1ccc(Cl)c(Oc2c(/C=N/OCc3cnc(Cl)s3)c(C(F)(F)F)nn2C)c1	10.1	32.3	inactive	48.5	29.8	83.4	17.4	69.2	37.9	–	–	–	–	–	–
Cn1nc(C(F)(F)F)c(/C=N/OCc2cnc(Cl)s2)c1Oc1ccccc1	8.7	65.6	–	21.6	30.3	41.4	11.2	20.2	-12.5	22.4	–	–	–	–	–
Cn1nc(C(F)(F)F)c(/C=N/OCc2cnc(Cl)s2)c1Oc1ccccc1Cl	12.6	–	–	23.7	23.6	59.3	6.2	46.1	53.9	24.6	inactive	–	–	–	–
Cc1ccc(Oc2c(/C=N/OCc3cnc(Cl)s3)c(C(F)(F)F)nn2C)cc1C	32.9	53.2	–	8.9	26.2	71.2	6.4	61.4	-23.8	31.3	–	–	–	–	–
Cn1nc(C(F)(F)F)c(/C=N/OCc2cnc(Cl)s2)c1Sc1ccccc1	12.7	43.5	–	9.7	29.5	92.2	14.4	83.4	21.8	40.8	–	–	–	–	–
Cn1nc(C(F)(F)F)c(/C=N/OCc2cnc(Cl)s2)c1Oc1cccc(Cl)c1	55.3	22.9	–	43.1	21.7	70.4	7.4	61.2	14.2	26.7	–	–	–	–	–
Cc1ccc(Oc2c(/C=N/OCc3cnc(Cl)s3)c(C(F)(F)F)nn2C)cc1	5.9	34.6	–	15.7	21	95.3	3.4	85.4	43.6	23.8	–	–	–	–	–
Cn1nc(C(F)(F)F)c(/C=N/OCc2cnc(Cl)s2)c1Oc1ccc(Cl)cc1	11.8	–	–	15.4	32.1	92.3	–	84.4	-34.3	36.3	inactive	inactive	–	–	–
Cn1nc(C(F)(F)F)c(/C=N/OCc2cnc(Cl)s2)c1Oc1ccc(F)cc1	67.2	26.9	–	53.4	24.2	90.2	13.4	75.3	28.6	29	–	–	–	–	–
Cc1ccccc1Oc1c(/C=N/OCc2cnc(Cl)s2)c(C(F)(F)F)nn1C	10	42.6	–	32.6	35	90.4	9.3	81.3	-26.8	21.2	–	–	–	–	–
O=[N+]([O-])/N=C1\NCCN1Cc1ccc(Cl)nc1 [IMIDACLOPRID]	–	–	–	–	–	94.7	–	92.1	–	–	–	–	9.1 (≈ 35.6 µM)	–	–
Cn1nc(C(F)(F)F)c(/C=N/OCc2cnc(Cl)s2)c1Oc1ccc(Br)cc1	9.2	12.4	–	17.5	32.9	90.4	4.3	77.4	48.5	41.6	–	–	–	–	–
Cn1nc(C(F)(F)F)c(/C=N/OCc2cnc(Cl)s2)c1Oc1ccc(C(C)(C)C)cc1	–	24.8	–	18.1	22.1	89.4	–	73.3	72.7	12.5	–	inactive	–	inactive	–
Cn1nc(C(F)(F)F)c(/C=N/OCc2cnc(Cl)s2)c1Oc1ccc(Cl)cc1Cl	42.5	29.2	–	32.3	–	97.4	7.2	86.3	72.3	24.3	–	–	22.9 (≈ 47.1 µM)	–	inactive
Cc1nn(C)c(Oc2ccccc2)c1/C=N/OCc1ccc(C(=O)OC(C)(C)C)cc1 [FENPYROXYMATE]	12.5	8.3	–	14.5	6.7	18.4	99.7	12.4	10.6	5.2	–	–	–	–	–
Cc1cccc(Oc2c(/C=N/OCc3cnc(Cl)s3)c(C(F)(F)F)nn2C)c1	11.8	28	–	31.3	45.3	93.1	2.3	82.4	22.7	33.6	–	–	–	–	–
COc1ccc(Oc2c(/C=N/OCc3cnc(Cl)s3)c(C(F)(F)F)nn2C)cc1	22.6	14.6	inactive	12.3	46.5	92.2	13.4	83.4	30.8	–	–	–	–	–	–
Cn1nc(C(F)(F)F)c(/C=N/OCc2cnc(Cl)s2)c1Sc1ccc(Cl)cc1	25.8	28.8	–	18.9	42.4	91.4	11.3	80.4	34.7	32.6	–	–	26.2 (≈ 56.1 µM)	–	–
CC(C)(C)C(=O)C(Oc1ccc(Cl)cc1)n1cncn1 (centres undefined) [TRIADIMEFON]	73.4	66.1	–	81.5	86.7	–	–	–	50.2	72.6	–	–	–	–	–
